Laboratory results: ChEMBL document CHEMBL3407337, “Molecular design, synthesis and biological research of novel pyridyl acridones as potent DNA-binding and apoptosis-inducing agents” (Eur J Med Chem, 2015)
The source made the active and inactive calls. No cut-off for these calls is given here.

Assays:
Bos taurus = species: Bos taurus; experiment: Displacement of ethidium bromide from calf thymus DNA assessed as quenching constant up to 30 uM after 5 mins by competitive binding fluorescence method
Outline: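 EB final 10 μM with ct DNA 40 μM in Tris-HCl/50 mM NaCl, pH 7.2. Compound added at final 0, 5, 10, 20 and 30 μM. Incubated 5 min, excitation 366 nm, emission near 600 nm. Quenching constant from the Stern–Volmer fit F0/F = 1 + K[Q].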

K562 [1] = experiment: Induction of apoptosis in human K562 cells assessed as early apoptotic cells at 0.5 uM after 48 hrs by annexin V/PI staining based flow cytometry (reference value: 3.89 %); format: functional
K562 [2] = experiment: Induction of apoptosis in human K562 cells assessed as early apoptotic cells at 0.05 uM after 48 hrs by annexin V/PI staining based flow cytometry (reference value: 3.89 %); format: functional
[3] = Antiproliferative activity against human CNE2 cells after 48 hrs by MTT assay; format: functional, cell-based; details: CNE-2, 48 h
Outline: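 Adherent lines seeded at 6×10^3 cells/well and allowed 12 h attachment. Media: NCI-H520 and HeLa RPMI-1640; HepG2, MCF-7, CNE-2, A375, A172 and U118-MG DMEM; U251 MEM-EBSS; all with 10% FBS, 37 °C, 5% CO2. Dosed 48 h at final 50, 25, 10, 1 and 0.1 μM. MTT 4 h, formazan dissolved in DMSO, A490. IC50 from the dose series.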

K562 [4] = experiment: Induction of apoptosis in human K562 cells assessed as early apoptotic cells at 1 uM after 48 hrs by annexin V/PI staining based flow cytometry (reference value: 3.89 %); format: functional
[5] = biological target: T1, DNA topoisomerase 1 (Homo sapiens) (UniProt P11387); experiment: Inhibition of recombinant human Topo1-mediated relation of supercoiled pBR322 DNA at 50 uM after 30 mins by agarose gel electrophoresis
T1 sequence (whole entry): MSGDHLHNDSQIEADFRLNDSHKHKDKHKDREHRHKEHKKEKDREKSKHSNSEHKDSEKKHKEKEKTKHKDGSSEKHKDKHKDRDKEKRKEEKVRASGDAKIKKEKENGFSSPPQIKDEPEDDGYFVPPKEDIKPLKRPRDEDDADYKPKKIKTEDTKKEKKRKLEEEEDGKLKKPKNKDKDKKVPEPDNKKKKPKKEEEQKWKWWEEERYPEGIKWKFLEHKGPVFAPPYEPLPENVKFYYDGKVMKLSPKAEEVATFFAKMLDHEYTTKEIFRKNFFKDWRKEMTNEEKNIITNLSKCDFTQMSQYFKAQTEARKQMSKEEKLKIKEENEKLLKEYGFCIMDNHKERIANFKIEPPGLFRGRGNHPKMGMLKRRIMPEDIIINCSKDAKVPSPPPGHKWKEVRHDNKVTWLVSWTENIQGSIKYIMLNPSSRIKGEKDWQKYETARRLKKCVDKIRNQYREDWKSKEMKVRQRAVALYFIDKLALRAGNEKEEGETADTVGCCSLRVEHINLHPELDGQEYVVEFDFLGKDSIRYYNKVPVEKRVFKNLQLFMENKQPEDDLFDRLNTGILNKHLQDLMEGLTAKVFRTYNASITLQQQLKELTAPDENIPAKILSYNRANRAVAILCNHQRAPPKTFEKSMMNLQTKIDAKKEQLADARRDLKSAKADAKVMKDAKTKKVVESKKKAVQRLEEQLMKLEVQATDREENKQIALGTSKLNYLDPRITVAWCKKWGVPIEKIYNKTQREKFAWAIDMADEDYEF
Outline: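 pBR322 at 100 ng with 1.0 unit recombinant human topo I. Incubated 30 min at 37 °C in 35 mM Tris-HCl pH 8.0, 5 mM MgCl2, 72 mM KCl, 0.01% BSA, 2 mM spermidine and 5 mM DTT. Run on 1% agarose in TAE at 100 V for 25 min. EB-stained gel viewed under UV.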

K562 [6] = experiment: Induction of apoptosis in human K562 cells assessed as early apoptotic cells at 0.25 uM after 48 hrs by annexin V/PI staining based flow cytometry (reference value: 3.89 %); format: functional

Cc1cccc2c(=O)c3c(NCc4ccncc4)ccc(C(=O)NCCN(C)C)c3[nH]c12
Kq (Bos taurus): 1 ×10⁴ /M
Activity (K562 [1]): 23.13%
Activity (K562 [2]): 8.98%
IC50 [3]: 980 nM
Activity (K562 [4]): 27.06%
inhibition [5]: Active
Activity (K562 [6]): 15.64%
